Read-outs that look alike come from different tables or passages of the source. Where a SMILES comes first, the peptide text is derived from it.
How the values were obtained:
[1] = biological target: Recombinant human HDAC1 enzyme (Homo sapiens, UniProt Q13547); test: HDAC-Glo I/II enzymatic assay; type: biochemical; details: for Activity outcome in HDAC1 enzymatic HDAC-Glo I/II assay: qHTS, 11 concentrations, active = CRC class 1 and 2 and AUC>100; for Emax: read-out: % Efficacy, HDAC-Glo: HDAC1
[2] = tested on: HDAC class I and II activity in HEK293T cells; test: HDAC-Glo I/II cellular assay in HEK293T cells; type: cell-based; details: qHTS, 1 hour, active = CRC class 1 and 2 and AUC>100
HDAC1–86b = HDAC1–86b (Homo sapiens, UniProt Q13547); test: HDAC1-86b SplitLuc CETSA in HEK293T cells; type: binding; details: for Activity outcome in SplitLuc CETSA (thermal stabilization of HDAC1–86b): 49°C, active = CRC class 1 and 2 and AUC>50; for Average IC50 ± SD (% Efficacy), SplitLuc CETSA: HEK293T: thermal stabilization at 49°C, n=2
[3] = biological target: HDAC1-NanoLuc fusion protein (Homo sapiens, UniProt Q13547); test: HDAC1 NanoBRET target engagement assay in HEK293T cells; type: binding; details: for Average IC50 ± SD, NanoBRET: HEK293T: n=2; for Average IC50 ± SD, NanoBRET: HEK293T / Activity outcome in NanoBRET (HDAC1 engagement, displacement of SAHA tracer): HEK293T; for Activity outcome in NanoBRET (HDAC1 engagement, displacement of SAHA tracer): 28.9 μM to 0.49 nM, active = CRC class 1 and 2 and AUC>100; for Emax: read-out: % Efficacy, NanoBRET: HEK293T
HEK293T cells = test: CellTiter-Glo acute cell death counterscreen; type: cell-based; details: 1 hour; at the highest concentration tested of 45.8 μM
[4] = tested on: HDAC class I and II activity in HeLa cells; test: HDAC-Glo I/II cellular assay in HeLa cells; type: cell-based; details: qHTS; 1 hour; active = CRC class 1 and 2 and AUC>100
[5] = Fluorescence counterscreen; type: physicochemical; details: excited at 450 nm, emission 500–750 nm; 610 nm channel of NanoBRET
How it was run: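 Cell-free scan: test compound pinned into wells of growth medium alone (final DMSO 0.28 %), no cells or tracer added. Wells excited at 450 nm and emission read every 10 nm across 500–750 nm to build a full spectrum, flagging intrinsic fluorescence near the 610 nm NanoBRET acceptor channel.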

isolated HDAC1 = details: read-out: reported IC50 against isolated HDAC1; cited from earlier work

Sequence of HDAC1-NanoLuc fusion protein (Q13547 whole entry, the tested form may be a part): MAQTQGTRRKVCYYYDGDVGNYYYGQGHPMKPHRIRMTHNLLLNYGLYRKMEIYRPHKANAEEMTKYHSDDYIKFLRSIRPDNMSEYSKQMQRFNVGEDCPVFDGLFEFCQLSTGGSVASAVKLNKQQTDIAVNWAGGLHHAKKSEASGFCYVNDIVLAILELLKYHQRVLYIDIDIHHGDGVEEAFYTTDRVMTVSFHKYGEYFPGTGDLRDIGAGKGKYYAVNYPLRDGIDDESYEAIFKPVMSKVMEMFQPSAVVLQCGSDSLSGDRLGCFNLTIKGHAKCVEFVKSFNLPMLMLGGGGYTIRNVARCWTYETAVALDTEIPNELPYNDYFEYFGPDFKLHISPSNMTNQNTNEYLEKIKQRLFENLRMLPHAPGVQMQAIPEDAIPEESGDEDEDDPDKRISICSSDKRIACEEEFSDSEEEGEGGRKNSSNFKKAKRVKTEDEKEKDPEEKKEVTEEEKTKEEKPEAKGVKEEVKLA
Sequence of HDAC1–86b (Q13547 whole entry, the tested form may be a part): as above
Sequence of Recombinant human HDAC1 enzyme (Q13547 whole entry): as the sequence (Q13547 whole entry, the tested form may be a part) above

Compound	Activity outcome in HDAC1 enzymatic HDAC-Glo I/II assay [1]	IC50 [1] [nM]	Emax [1] [%]	Activity outcome in HEK293T cellular HDAC-Glo I/II assay [2]	other results
NC(=O)c1cccc2[nH]c(-c3ccc([C@@H]4CCCN4)cc3F)nc12 [A-966492]	active				
CCCSc1ccc2nc(NC(=O)OC)[nH]c2c1 [Albendazole]		7700 ± 800	93		
CCC(=O)CCCCC[C@@H]1NC(=O)[C@H]2CCCCN2C(=O)[C@H]([C@@H](C)CC)NC(=O)[C@H](Cc2cn(OC)c3ccccc23)NC1=O [Apicidin]	most potent			most potent	Activity outcome in SplitLuc CETSA (thermal stabilization of HDAC1–86b) (HDAC1–86b): most potent
COc1ccc(-c2nc(N3CCOCC3)c3sc(CN(C)c4ncc(C(=O)NO)cn4)cc3n2)cn1 [CUDC-907]	most potent			most potent	Activity outcome in SplitLuc CETSA (thermal stabilization of HDAC1–86b) (HDAC1–86b): most potent
CCS(=O)(=O)N1CCN(c2ccc(Nc3ncc(C(N)=O)c(NC4CC4)n3)cc2)CC1 [Cerdulatinib]					Acute effect on HEK293T cell viability (CellTiter-Glo) (HEK293T cells): reduced HEK293T cell viability
O=C(/C=C/c1ccc(CN(CCO)CCc2c[nH]c3ccccc23)cc1)NO [Dacinostat]				most potent	
Nc1ccc2c(c1)CN1C(=O)c3ccccc3C1=N2 [Daniquidone]		2100 ± 600	92		Intrinsic fluorescence [5]: fluorescence over the 500–750 nm range
O=S(=O)(O)c1ccc2[nH]c(-c3ccccc3)nc2c1 [Ensulizole]		2400 ± 300	99		
O=C(CCCCCCSc1ccc2ccccc2c1)NO [HNHA]	inactive			inactive	
Cc1oncc1C(=O)Nc1ccc(C(F)(F)F)cc1 [Leflunomide]		3000 ± 200	96		Average IC50 ± SD (% Efficacy), SplitLuc CETSA: HEK293T (HDAC1–86b): Inactive; Average IC50 ± SD, NanoBRET: HEK293T [3]: Inactive
CCCCN(Cc1ccc(C(=O)NO)cc1)C(=O)Nc1ccccc1 [Nexturastat A]					Activity outcome in NanoBRET (HDAC1 engagement, displacement of SAHA tracer) [3]: engagement
O=C(Nc1ccc([N+](=O)[O-])cc1Cl)c1cc(Cl)ccc1O [Niclosamide]		2800 ± 10	99		Average IC50 ± SD (% Efficacy), SplitLuc CETSA: HEK293T (HDAC1–86b): Inactive; Average IC50 ± SD, NanoBRET: HEK293T [3]: Inactive
CC(=O)Oc1ccccc1C(=O)Nc1ncc([N+](=O)[O-])s1 [Nitazoxanide]		5100 ± 300	95		
CC(C)C(=O)SCCCCCCC(=O)Nc1nc(-c2ccccc2)cs1 [PTACH]	inactive			showed HDAC inhibition	Activity outcome in NanoBRET (HDAC1 engagement, displacement of SAHA tracer) [3]: engagement
O=C(CCCCCCC(=O)Nc1cccnc1)NO [Pyroximide]				inactive	
COc1cc(OC)c2c(=O)[nH]c(-c3cc(C)c(OCCO)c(C)c3)nc2c1 [RVX-208]	active				
Oc1ccc(/C=C/c2cc(O)cc(O)c2)cc1 [Resveratrol]		1500 ± 10	95		Average IC50 ± SD (% Efficacy), SplitLuc CETSA: HEK293T (HDAC1–86b): Inactive
O=C(Nc1cccc(Cl)c1)Nc1ncc(CCNc2ncnc3ccsc23)s1 [SNS-314]					Acute effect on HEK293T cell viability (CellTiter-Glo) (HEK293T cells): acute cell death; IC50 [3]: 549 nM; Activity outcome in NanoBRET (HDAC1 engagement, displacement of SAHA tracer) [3]: engagement
Cc1ccc(NC(=O)CCCCCC(=O)Nc2ccccc2N)cc1 [TC-H-106]	active			relatively weak activity (below the activity cutoff)	Activity outcome in HEK293T cellular HDAC-Glo I/II assay ([2]; listed as TC-H 106): either inactive or did not pass the activity cutoff; Activity outcome in HeLa cellular HDAC-Glo I/II assay [4]: relatively weak activity (below the activity cutoff)
O=C(Nc1ncc([N+](=O)[O-])s1)c1cccs1 [Tenonitrozole]		1700 ± 10	93		
c1ccc2[nH]c(-c3cscn3)nc2c1 [Thiabendazole]		3800 ± 600	90		Average IC50 ± SD (% Efficacy), SplitLuc CETSA: HEK293T (HDAC1–86b): Inactive; Average IC50 ± SD, NanoBRET: HEK293T [3]: Inactive
O=C(CCCCC[C@@H]1NC(=O)[C@H]2CCCCN2C(=O)[C@H](Cc2ccccc2)NC(=O)[C@H](Cc2ccccc2)NC1=O)C1CO1 (some centres unmarked) [Trapoxin A] (HELM PEPTIDE1{F.F.[O=C([C@H]1CCCCN1[*:1])[*:2]].[O=C(CCCCC[C@H](N[*:1])C(=O)[*:2])C1CO1]}$PEPTIDE1,PEPTIDE1,1:R1-4:R2$$$V2.0)	most potent			most potent	Activity outcome in SplitLuc CETSA (thermal stabilization of HDAC1–86b) (HDAC1–86b): most potent
O=C(CCCCCCC(=O)Nc1ccc([C@H]2O[C@@H](CSc3nc(-c4ccccc4)c(-c4ccccc4)o3)C[C@@H](c3ccc(CO)cc3)O2)cc1)NO [Tubacin]	weak activity			weak activity	Activity outcome in SplitLuc CETSA (thermal stabilization of HDAC1–86b) (HDAC1–86b): did not pass the activity cutoff; Activity outcome in NanoBRET (HDAC1 engagement, displacement of SAHA tracer) [3]: did not pass the activity cutoff
CCCCNNC(=O)c1ccc(Br)cc1 [UF 010]	weak activity			weak activity	Activity outcome in SplitLuc CETSA (thermal stabilization of HDAC1–86b) (HDAC1–86b): did not pass the activity cutoff; Activity outcome in NanoBRET (HDAC1 engagement, displacement of SAHA tracer) [3]: did not pass the activity cutoff

More lines, main results first:

Activity outcome in HDAC1 enzymatic HDAC-Glo I/II assay [1]	IC50 [1] [nM]	Emax [1] [%]	Compound	Activity outcome in HEK293T cellular HDAC-Glo I/II assay [2]	other results
active			Cn1cc(C(=O)Cc2ccccc2)cc1/C=C/C(=O)NO [APHA Compound 8]	either inactive or did not pass the activity cutoff	
	3000 ± 200	90	CNC(=O)c1ccccc1Sc1ccc2c(/C=C/c3ccccn3)n[nH]c2c1 [Axitinib]		Average IC50 ± SD (% Efficacy), SplitLuc CETSA: HEK293T (HDAC1–86b): Inactive; Average IC50 ± SD, NanoBRET: HEK293T [3]: Inactive
	1100 ± 100	95	CN(C)C(=O)COC(=O)Cc1ccc(OC(=O)c2ccc(NC(=N)N)cc2)cc1 [Camostat]		Average IC50 ± SD (% Efficacy), SplitLuc CETSA: HEK293T (HDAC1–86b): Inactive; IC50 [3]: 8200 ± 1400 nM; Activity outcome in NanoBRET (HDAC1 engagement, displacement of SAHA tracer) [3]: weakly engage HDAC1; Emax [3]: 90%
active			Nc1cc(F)ccc1NC(=O)c1ccc(CNC(=O)/C=C/c2cccnc2)cc1 [Chidamide]	relatively weak activity (below the activity cutoff)	Activity outcome in HeLa cellular HDAC-Glo I/II assay [4]: relatively weak activity (below the activity cutoff)
active			Nc1ccccc1NC(=O)c1ccc(CNC(=O)OCc2cccnc2)cc1 [Entinostat]	relatively weak activity (below the activity cutoff)	Activity outcome in HeLa cellular HDAC-Glo I/II assay [4]: relatively weak activity (below the activity cutoff)
weak activity			O=C(NO)c1ccc(CC(=O)N(CCO)c2ccccc2)cc1 [HPOB]	weak activity	Activity outcome in SplitLuc CETSA (thermal stabilization of HDAC1–86b) (HDAC1–86b): did not pass the activity cutoff; Activity outcome in NanoBRET (HDAC1 engagement, displacement of SAHA tracer) [3]: did not pass the activity cutoff
active			C=C1CN(Cc2ccc(C(=O)Nc3ccccc3N)cc2)C(=O)c2ccccc21 [MI 192]	relatively weak activity (below the activity cutoff)	Activity outcome in HeLa cellular HDAC-Glo I/II assay [4]: relatively weak activity (below the activity cutoff); IC50 ([1]; read-out: IC50 in the enzymatic assay (HDAC1), HDAC-Glo I/II, Epigenetic-Focused collection): 80 nM; IC50 (isolated HDAC1): 4800 nM; Activity outcome in NanoBRET (HDAC1 engagement, displacement of SAHA tracer) [3]: engage HDAC1 in cells
	1300 ± 100	97	N=C(N)c1ccc2cc(OC(=O)c3ccc(N=C(N)N)cc3)ccc2c1 [Nafamostat]		Average IC50 ± SD (% Efficacy), SplitLuc CETSA: HEK293T (HDAC1–86b): Inactive; IC50 [3]: 11800 ± 2900 nM; Activity outcome in NanoBRET (HDAC1 engagement, displacement of SAHA tracer) [3]: weakly engage HDAC1; Emax [3]: 37%
most potent			Cn1cc(CNCC2CCN(c3ncc(C(=O)NO)cn3)CC2)c2ccccc21 [Quisinostat]	most potent	Activity outcome in SplitLuc CETSA (thermal stabilization of HDAC1–86b) (HDAC1–86b): most potent
active			CC(=O)Nc1ccc(C(=O)Nc2ccccc2N)cc1 [Tacedinaline]		Activity outcome in HeLa cellular HDAC-Glo I/II assay [4]: relatively weak activity (below the activity cutoff)
weak activity			CN1CCc2c(c3ccccc3n2Cc2ccc(C(=O)NO)cc2)C1 [Tubastatin A]	weak activity	Activity outcome in SplitLuc CETSA (thermal stabilization of HDAC1–86b) (HDAC1–86b): inactive; Activity outcome in NanoBRET (HDAC1 engagement, displacement of SAHA tracer) [3]: inactive
